This passage reports GI50 and RatioGI50 results from ChEMBL document CHEMBL5260824, “9-Deazapurines as Broad-Spectrum Inhibitors of the ABC Transport Proteins P-Glycoprotein, Multidrug Resistance-Associated Protein 1, and Breast Cancer Resistance Protein” (J Med Chem, 2017).

One experiment concerns H69AR. The experiment in a line: Inhibition of cell growth in Daunorubicin resistant human NCI-H69AR cells expressing MRP1 measured for 72 hrs by MTT assay. The experiment is classed as functional. The procedure, abridged:
(§1)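 Reversal assay: resistant lines (A2780/ADR, H69AR, MDCK II BCRP) and parental lines seeded as for MTT assay with modulator solutions of 1, 10 and 100 µM added (final 0.1, 1, 10 µM) and daunorubicin (P-gp, MRP1) or SN-38 (BCRP) at final 10 nM–10 µM. 72 h, MTT read-out; GI50 by variable-slope fit. Resistance factor = resistant/sensitive GI50; potentiation factor = GI50 without/with modulator.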

Experiment [1] in a line: Inhibition of cell growth in Daunorubicin resistant human A2780 ADR cells expressing P-gp measured for 72 hrs by MTT assay. The experiment is classed as functional. The procedure, abridged:
as §1
(Formazan colour is commonly taken as a measure of viable cells.)

Experiment [2] is described as follows: Inhibition of daunorubicin sensitive human A2780 ADR cells expressing P-gp measured for 72 hrs by MTT assay. The experiment is classed as functional. The procedure, abridged: as §1
Experiment [3] can be described thus: Inhibition of daunorubicin sensitive human NCI-H69AR cells expressing MRP1 measured for 72 hrs by MTT assay. The experiment is classed as functional. The procedure, abridged: as §1
Experiment [4] is described as follows: Resistance factor, ratio of GI50 for inhibition of cell growth in daunorubicin resistant human NCI-H69AR cells expressing MRP1 to GI50 for inhibition of daunorubicin sensitive human NCI-H69 cells.
Experiment [5] in a line: Resistance factor, ratio of GI50 for inhibition of cell growth in daunorubicin resistant human A2780 ADR cells expressing P-gp measured for 72 hrs by MTT assay to GI50 for inhibition of daunorubicin sensitive human A2780 cells measured for 72 hrs by MTT assay.

Broadly, the GI50 is the concentration giving 50% growth inhibition. A high value points to less potent growth inhibition. As to `COc1cccc2c1C(=O)c1c(O)c3c(c(O)c1C2=O)C[C@@](O)(C(C)=O)C[C@@H]3O[C@H]1C[C@H](N)[C@H](O)[C@H](C)O1` [DAUNORUBICIN], the 50% growth inhibitory concentration (GI50) in the experiment with H69AR amounted to 3840 nM; in experiment [1], 575 nM; in experiment [2], 10 nM; in experiment [3] it was 361 nM. Also, the values for the RatioGI50 in experiment [4] and in experiment [5] were 11 and 54, respectively.
